In ChEMBL document CHEMBL1133734, “Synthesis and evaluation of nitroheterocyclic phosphoramidates as hypoxia-selective alkylating agents” (2000):

Columns and labels:
[1] = test system: MCF7-CP; test: Tested in vitro for cytotoxicity against MCF-7/CP 4-hydroperoxycyclophosphamide-resistant human breast cancer cells; type: functional
How it was run: (§1)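 Clonogenic assay. Cells were suspended in unsupplemented medium at 2-30 000 cells/mL and exposed 2 h at 37 °C, 5% CO2 to 1-400 µM drug (final), with the top dose chosen to give >99% kill. Drug stocks were made in medium or ethanol. After washing, cells were plated at 2-3 dilutions. Colonies of ≥50 cells were stained with crystal violet at 8 days (B16) or 14 days (MCF-7). LC99 was taken by linear regression of log surviving fraction vs concentration.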

[2] = test system: MCF7; test: Tested in vitro for cytotoxicity against MCF-7/WT wild-type human breast cancer cells; type: functional; how it was run: as §1
[3] = test system: HT-29; test: Tested in vitro for cytotoxicity against HT-29 human colon carcinoma cells under hypoxic condition; type: functional
How it was run: (§2)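 HT-29 colon cells were grown in α-MEM with 10% FBS and given a 4-h drug exposure under aerobic or hypoxic conditions in a clonogenic assay run in duplicate. The top dose was chosen to give >99% kill. LC99 (1% colony survival versus untreated controls) was taken by linear regression of log surviving fraction vs drug concentration.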

[4] = Ratio of lethal conc. under aerobic to hypoxic condition in HT-29 cells; type: functional
How it was run: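 HT-29 hypoxic selectivity. Aerobic and hypoxic LC99 values (concentration cutting clonogenic survival by 2 log units) come from the log-linear portion of each survival curve after 4-h drug treatment, assayed in duplicate. The ratio is aerobic LC99 over hypoxic LC99.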

[5] = test system: HT-29; test: Tested in vitro for cytotoxicity against HT-29 human colon carcinoma cells under aerobic condition; type: functional; how it was run: as §2
[6] = test system: B16; test: Tested in vitro for cytotoxicity against B16 murine melanoma cells; type: functional, Mus musculus; how it was run: as §1

| SMILES | LC99 [1] [µM] | LC99 [2] [µM] | LC99 [3] [µM] | Ratio [4] | LC99 [5] [µM] | LC99 [6] [µM] |
| --- | --- | --- | --- | --- | --- | --- |
| NC(=O)c1cc(COP(N)(=O)N(CCBr)CCBr)sc1[N+](=O)[O-] (stereo not drawn) | 1.5 | 1.6 | 0.33 | 2.2 | 0.73 | 1.4 |
| O=[N+]([O-])c1ccc(COP(=O)(N(CCBr)CCBr)N(CCBr)CCBr)o1 | 2.3 | 1.9 | – | – | – | 1.7 |
| CN(C)c1cc(COP(N)(=O)N(CCBr)CCBr)sc1[N+](=O)[O-] (stereo not drawn) | 110 | 88 | 8.9 | 20 | 180 | 52 |
| NP(=O)(OCc1cc(Br)c([N+](=O)[O-])s1)N(CCBr)CCBr (stereo not drawn) | 1.3 | 0.62 | 0.25 | 3.6 | 0.91 | 0.44 |
| O=P1(N(CCCl)CCCl)NC(OO)CCO1 (stereo not drawn) [PERFOSFAMIDE] | 145 | 14 | – | – | – | 11 |
| O=[N+]([O-])c1ccc(COP(=O)(N(CCCl)CCCl)N(CCCl)CCCl)s1 | 6.5 | 7.9 | 6.2 | 1.7 | 10.8 | 5.1 |
| Cn1c([N+](=O)[O-])cnc1COP(=O)(N(CCCl)CCCl)N(CCCl)CCCl | >600 | >600 | 28 | >20 | >600 | 150 |
| N#Cc1cc(COP(N)(=O)N(CCBr)CCBr)sc1[N+](=O)[O-] (stereo not drawn) | 0.24 | 0.11 | 0.22 | 2.8 | 0.62 | 0.45 |
| O=[N+]([O-])c1ccc(COP(=O)(N(CCBr)CCBr)N(CCBr)CCBr)s1 | 1.9 | 2.4 | – | – | – | 1.1 |
| Cn1c(COP(=O)(N(CCCl)CCCl)N(CCCl)CCCl)ccc1[N+](=O)[O-] | 245 | 205 | – | – | – | 70 |
| O=[N+]([O-])c1ccc(COP(=O)(N(CCCl)CCCl)N(CCCl)CCCl)o1 | 22 | 20 | 3.4 | 3.5 | 12 | 9.3 |
| O=P(OCc1cccs1)(N(CCCl)CCCl)N(CCCl)CCCl | 205 | 211 | – | – | – | 120 |
| O=P(OCc1ccco1)(N(CCCl)CCCl)N(CCCl)CCCl | 230 | 300 | – | – | – | 53 |
| Cn1c(COP(=O)(N(CCBr)CCBr)N(CCBr)CCBr)ccc1[N+](=O)[O-] | 51 | 57 | – | – | – | 14 |
